Reference: ChEMBL document CHEMBL1151472, “In vitro interactions between tacrolimus and azoles against Candida albicans determined by different methods” (2008)

Columns and labels:
Assay type in all cases: functional
Set-up in all cases: scale not given: the % may be the effect or the level left
Candida albicans [1] = experiment: Antimicrobial activity against azole-resistant Candida albicans isolate CA10 assessed as growth at 0.5 ug/ml co-treated with 0.016 ug/ml calcineurin signaling inhibitor tacrolimus after 48 hrs by microdilution checkboard technique relative to control
Summary of the method: (§1)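 Checkerboard microdilution in MOPS-buffered RPMI 1640 (pH 7.0, 2% dextrose). Final ranges: azole 0.125–128 μg/ml (FLC) or 0.008–8 μg/ml (ITR, VRC), tacrolimus 0.002–0.125 μg/ml; solvent 1% in single-drug wells. Inoculum 2.5 × 10^3 CFU/ml, 35°C, 48 h. Growth % = background-subtracted OD492 of each well / drug-free well. Triplicate on different days.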

Candida albicans [2] = experiment: Antimicrobial activity against azole-resistant Candida albicans isolate CA10 assessed as growth at 1 ug/ml cotreated with 0.004 ug/ml calcineurin signaling inhibitor Tacrolimus after 48 hrs by microdilution checkboard technique relative to control; summary of the method: as §1
Candida albicans [3] = experiment: Antimicrobial activity against azole-resistant Candida albicans isolate CA10 assessed as growth at 16 ug/ml co-treated with 0.016 ug/ml calcineurin signaling inhibitor tacrolimus after 48 hrs by microdilution checkboard technique relative to control; summary of the method: as §1
Candida albicans [4] = experiment: Antimicrobial activity against azole-resistant Candida albicans isolate CA10 assessed as growth at 0.25 ug/ml cotreated with 0.063 ug/ml calcineurin signaling inhibitor Tacrolimus after 48 hrs by microdilution checkboard technique relative to control
Summary of the method: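 Checkerboard microdilution in RPMI 1640 (pH 7.0, 2% dextrose, 0.165 M MOPS). Azole dilutions run along columns and FK506 along rows, at 4× final concentration. Final inoculum 2.5 × 10^3 CFU/ml from Sabouraud-subcultured cells. Incubated 35°C for 48 h; OD read at 492 nm. Background from microorganism-free plates subtracted. Growth % = well OD / drug-free well OD. Triplicate on different days, values averaged.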

SMILES: OC(Cn1cncn1)(Cn1cncn1)c1ccc(F)cc1F [FLUCONAZOLE]
- Activity (Candida albicans [1]): 21%
- Activity (Candida albicans [2]): 29%
- Activity (Candida albicans [3]): 19%
- Activity (Candida albicans [4]): 11%
